Experimental data as given in ChEMBL document CHEMBL1122218, “Phosphonate analogues of pyridoxal phosphate with shortened side chains” (J Med Chem, 1983).
Several values for one entry are separate records, joined by “and”; a condition that tells them apart may be missing. Identical values can stand only once.

Assay: Apparent acid dissociation constant (pK) was determined
Type: ADME
Conditions: for pKa: read-out: pK
How it was run: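 Analogue bound to apo-aspartate aminotransferase (complex formed at pH 8.3) was titrated toward lower pH by adding 2 M acetate buffer, pH 5.4. Absorption spectra were followed for the shift of the bound-coenzyme band to 420 nm, and the pK was estimated from the pH dependence of that spectral change.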

| Compound | pK | pKa |
| --- | --- | --- |
| CCOP(=O)(Cc1cnc(C)c(O)c1CO)OCC | 8.59 | 4.53 |
| CCOP(=O)(O)Cc1cnc(C)c(O)c1C=O | 3.91 and 8.21 |  |
| CCOP(=O)(Cc1cnc(C)c(O)c1C=O)OCC | 3.03 and 7 |  |
| Cc1cnc(C)c(O)c1C=O | 8.05 | 4.15 |
| Cc1ncc(CP(=O)(O)O)c(C=O)c1O | 4.07 and 6.76 and 9.2 |  |
| Cc1ncc(COP(=O)(O)O)c(C=O)c1O [PYRIDOXAL PHOSPHATE ANHYDROUS] | 3.62 and 6.1 and 8.33 |  |
